Experiments:
[1] = molecular target: T1, Vascular endothelial growth factor receptor 2 (Homo sapiens, UniProt P35968); assay: Inhibition of human recombinant EE-tagged intracellular domain of KDR using biotin-EEEEYFELVAKKKK as substrate by HTRF assay
[2] = molecular target: Epidermal growth factor receptor (Homo sapiens, UniProt P00533); assay: Inhibition of human recombinant His-tagged intracellular domain of EGFR using biotin-EEEEYFELV as substrate by HTRF assay
[3] = molecular target: Platelet-derived growth factor receptor (Homo sapiens, UniProt P09619+P16234); assay: Inhibition of human recombinant His-tagged intracellular domain of PDGFR using biotin-EEEEYFELV as substrate by HTRF assay
[4] = molecular target: Fibroblast growth factor receptor (Homo sapiens, UniProt P22607+P11362+P22455+P21802); assay: Inhibition of human recombinant GST-tagged intracellular domain of FGFR using biotin-EEEEYFELV as substrate by HTRF assay
[5] = molecular target: T1, Vascular endothelial growth factor receptor 2; assay: Inhibition of KDR autophosphorylation in HUVEC by Western blot analysis
Procedure, shortened: (§1)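 HUVECs at passages 2–4 were grown to 70% confluency and serum-starved 18 h in EBM-2 with 1.0% HI-FBS. Compound was added 1 h before 50 ng/mL rhVEGF. Cells were lysed on ice 5 min after stimulation and lysates immunoblotted, with actin used to normalize loading.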

[6] = molecular target: T1, Vascular endothelial growth factor receptor 2; assay: Inhibition of KDR in HUVEC assessed as AKT phosphorylation by Western blot analysis; procedure, shortened: as §1
[7] = molecular target: T1, Vascular endothelial growth factor receptor 2; assay: Inhibition of KDR in HUVEC assessed as ERK1/2 phosphorylation by Western blot analysis; procedure, shortened: as §1

T1 sequence (P35968 whole entry, the tested form may be a part): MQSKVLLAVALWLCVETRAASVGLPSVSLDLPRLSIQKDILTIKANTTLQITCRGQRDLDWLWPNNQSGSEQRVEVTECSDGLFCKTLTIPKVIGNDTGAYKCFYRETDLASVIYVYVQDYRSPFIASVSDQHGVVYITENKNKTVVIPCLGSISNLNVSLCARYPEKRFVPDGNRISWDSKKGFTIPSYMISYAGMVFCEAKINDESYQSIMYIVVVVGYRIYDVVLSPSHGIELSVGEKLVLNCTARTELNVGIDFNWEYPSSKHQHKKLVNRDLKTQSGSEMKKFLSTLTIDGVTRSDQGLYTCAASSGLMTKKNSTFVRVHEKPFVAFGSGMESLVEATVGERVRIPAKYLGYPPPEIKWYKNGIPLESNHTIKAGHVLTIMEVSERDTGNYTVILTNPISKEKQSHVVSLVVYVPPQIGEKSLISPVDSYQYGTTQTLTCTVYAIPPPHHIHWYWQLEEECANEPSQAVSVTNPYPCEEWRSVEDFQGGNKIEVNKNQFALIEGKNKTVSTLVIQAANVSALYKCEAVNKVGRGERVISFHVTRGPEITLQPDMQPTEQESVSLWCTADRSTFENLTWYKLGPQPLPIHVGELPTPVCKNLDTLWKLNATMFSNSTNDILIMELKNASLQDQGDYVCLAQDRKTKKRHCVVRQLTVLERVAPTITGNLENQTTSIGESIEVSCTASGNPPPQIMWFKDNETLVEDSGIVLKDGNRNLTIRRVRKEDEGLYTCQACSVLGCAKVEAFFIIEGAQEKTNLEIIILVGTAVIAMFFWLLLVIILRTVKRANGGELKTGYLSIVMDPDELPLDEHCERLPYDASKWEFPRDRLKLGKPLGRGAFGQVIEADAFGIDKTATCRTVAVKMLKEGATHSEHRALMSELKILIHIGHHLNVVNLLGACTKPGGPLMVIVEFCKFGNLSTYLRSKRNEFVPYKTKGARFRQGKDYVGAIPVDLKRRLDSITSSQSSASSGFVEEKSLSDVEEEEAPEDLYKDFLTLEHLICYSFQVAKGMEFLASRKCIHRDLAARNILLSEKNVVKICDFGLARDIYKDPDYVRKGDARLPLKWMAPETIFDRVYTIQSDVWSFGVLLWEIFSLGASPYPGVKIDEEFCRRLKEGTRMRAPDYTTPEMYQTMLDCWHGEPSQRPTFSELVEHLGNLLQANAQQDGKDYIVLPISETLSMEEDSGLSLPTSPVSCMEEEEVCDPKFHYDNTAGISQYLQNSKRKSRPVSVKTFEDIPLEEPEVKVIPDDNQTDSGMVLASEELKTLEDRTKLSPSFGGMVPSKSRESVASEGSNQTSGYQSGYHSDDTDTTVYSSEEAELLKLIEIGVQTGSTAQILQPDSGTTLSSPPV
Sequence of Epidermal growth factor receptor (P00533 whole entry, the tested form may be a part): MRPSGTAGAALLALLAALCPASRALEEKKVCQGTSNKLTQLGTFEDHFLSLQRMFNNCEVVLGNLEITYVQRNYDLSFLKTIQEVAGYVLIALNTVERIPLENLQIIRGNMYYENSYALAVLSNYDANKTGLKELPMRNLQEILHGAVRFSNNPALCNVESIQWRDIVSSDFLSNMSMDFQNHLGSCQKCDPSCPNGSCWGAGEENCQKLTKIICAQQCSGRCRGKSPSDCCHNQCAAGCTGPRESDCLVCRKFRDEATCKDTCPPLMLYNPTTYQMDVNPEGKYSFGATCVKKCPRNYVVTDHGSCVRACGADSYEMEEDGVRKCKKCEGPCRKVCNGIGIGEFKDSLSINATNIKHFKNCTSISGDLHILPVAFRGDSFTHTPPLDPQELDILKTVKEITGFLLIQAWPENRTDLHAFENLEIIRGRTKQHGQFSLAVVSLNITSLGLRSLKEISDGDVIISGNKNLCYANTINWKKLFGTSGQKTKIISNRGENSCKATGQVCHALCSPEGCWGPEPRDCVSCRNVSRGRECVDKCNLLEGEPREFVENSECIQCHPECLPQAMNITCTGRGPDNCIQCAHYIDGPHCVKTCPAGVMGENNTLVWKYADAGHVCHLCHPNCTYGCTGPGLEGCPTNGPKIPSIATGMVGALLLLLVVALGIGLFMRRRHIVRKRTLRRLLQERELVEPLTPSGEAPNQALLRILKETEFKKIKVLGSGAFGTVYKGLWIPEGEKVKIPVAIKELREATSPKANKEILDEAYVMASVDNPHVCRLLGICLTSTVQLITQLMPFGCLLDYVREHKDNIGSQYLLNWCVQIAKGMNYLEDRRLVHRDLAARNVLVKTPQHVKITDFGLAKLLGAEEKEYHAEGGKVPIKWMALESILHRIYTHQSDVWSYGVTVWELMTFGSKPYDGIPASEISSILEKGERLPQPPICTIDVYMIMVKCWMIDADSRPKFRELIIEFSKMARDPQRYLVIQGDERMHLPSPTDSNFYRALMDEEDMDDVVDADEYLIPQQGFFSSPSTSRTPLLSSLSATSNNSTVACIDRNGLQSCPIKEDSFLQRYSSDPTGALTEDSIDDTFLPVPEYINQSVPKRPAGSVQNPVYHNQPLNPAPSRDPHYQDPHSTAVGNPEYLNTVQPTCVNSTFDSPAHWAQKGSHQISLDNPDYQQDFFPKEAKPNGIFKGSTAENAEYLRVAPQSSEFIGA

Compound	IC50 [1] [nM]	IC50 [2] [nM]	IC50 [3] [nM]	IC50 [4] [nM]	inhibition [5]	inhibition [6]	inhibition [7]
COc1ccc(N2Cc3cnc(Nc4ccccc4)nc3N([C@@H]3CC[C@@H](O)C3)C2=O)cc1	12	239	28	35	–	–	–
COc1ccc(N2Cc3cnc(Nc4ccccc4)nc3N([C@H]3CC[C@H](O)C3)C2=O)cc1	15	365	33	37	–	–	–
COc1ccc(N2Cc3cnc(Nc4ccccc4)nc3N([C@@H]3CC[C@@H](O)C3)C2=O)cc1 (racemic)	–	–	–	–	Dose-dependent effect	Dose-dependent effect	Dose-dependent effect

Source: ChEMBL document CHEMBL1949512, “RO4383596, an orally active KDR, FGFR, and PDGFR inhibitor: synthesis and biological evaluation” (Bioorg Med Chem, 2005)
